Results reported in ChEMBL document CHEMBL2429803, “Animal toxicity of hairpin pyrrole-imidazole polyamides varies with the turn unit” (J Med Chem, 2013).

Key:
Mus musculus [1] = experiment: Acute toxicity in C57BL/6J mouse at 1 mg/kg, sc after 9 days; assay type: organism-based; set-up: dose 1 mg/kg, route subcutaneous; settings: in vivo, 216 h
Procedure, shortened: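 Single sc injection in male 8-week-old C57BL/6J mice (1, 3 or 10 mg/kg in 25% DMSO/saline; n = 4 per group), followed for 9 days with daily weighing, then sacrifice. Toxicity was assessed by blinded histopathology of two mice per group and by blinded serum ALT, AST, total bilirubin, BUN and creatinine from retroorbital blood of all mice.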

Mus musculus [2] = experiment: Toxicity in C57BL/6J mouse assessed as weight loss at 1 mg/kg, sc administered every 3 days for a cycle of 2 injections; assay type: organism-based; set-up: dose 1 mg/kg, route subcutaneous; settings: in vivo, 72 h
Procedure, shortened: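 8-week-old male C57BL/6J mice, acclimated 3 days, groups of three, dosed sc in 25% DMSO/saline vehicle once every 3 days, sacrificed 2 days after the last injection. Body weight recorded on injection days and at end point; humane end point set at visible duress or >15% loss of original body weight.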

Mus musculus [3] = experiment: Acute toxicity in C57BL/6J mouse assessed as moderate atypical tubular regeneration in kidney at 3 to 10 mg/kg, sc after 9 days; assay type: organism-based; set-up: dose 3-10 mg/kg, route subcutaneous; settings: in vivo, 216 h
Procedure, shortened: (§1)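 Male C57BL/6J mice, 8 weeks old, received a single sc dose (1, 3 or 10 mg/kg in 25% DMSO/saline, n = 4 per group) and were sacrificed after 9 days. Two representative animals per group were fixed in 10% formalin. Cecum, duodenum, heart, ileum, kidney, liver, lung, pancreas, spleen and stomach were examined blind by a veterinary pathologist and lesions graded mild, moderate or severe.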

Mus musculus [4] = experiment: Acute toxicity in C57BL/6J mouse assessed as lesions in GI tract at 1 to 10 mg/kg, sc after 9 days; assay type: organism-based, Gastrointestinal tract; set-up: dose 1-10 mg/kg, route subcutaneous; settings: in vivo, 216 h; procedure, shortened: as §1
Mus musculus [5] = experiment: Acute toxicity in C57BL/6J mouse assessed as lesions in pancreas at 1 to 10 mg/kg, sc after 9 days; assay type: organism-based; set-up: dose 1-10 mg/kg, route subcutaneous; settings: in vivo, 216 h; procedure, shortened: as §1
Mus musculus [6] = experiment: Acute toxicity in C57BL/6J mouse assessed as tubular epithelial necrosis and apoptosis in kidney at 3 to 10 mg/kg, sc after 9 days; assay type: organism-based; set-up: dose 3-10 mg/kg, route subcutaneous; settings: in vivo, 216 h; procedure, shortened: as §1
Mus musculus [7] = experiment: Acute toxicity in C57BL/6J mouse assessed as karyomegaly at 1 mg/kg, sc after 9 days; assay type: organism-based; set-up: dose 1 mg/kg, route subcutaneous; settings: in vivo, 216 h; procedure, shortened: as §1
Mus musculus [8] = experiment: Toxicity in C57BL/6J mouse assessed as hunched posture at 1 mg/kg, sc administered every 3 days for a cycle of 2 injections; assay type: organism-based; set-up: dose 1 mg/kg, route subcutaneous; settings: in vivo, 72 h
Procedure, shortened: (§2)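 Male C57BL/6J mice, 3 per group, given 1 mg/kg sc every 3 days. Weight recorded on injection days. Watched for signs of duress. Humane end point was visible duress or weight loss over 15% of starting body weight.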

Mus musculus [9] = experiment: Acute toxicity in C57BL/6J mouse assessed as lesions in lungs at 1 to 10 mg/kg, sc after 9 days; assay type: organism-based; set-up: dose 1-10 mg/kg, route subcutaneous; settings: in vivo, 216 h; procedure, shortened: as §1
[10] = Metabolic stability in mouse liver microsomes after 1 hr by LC/MS/MS analysis; assay type: ADME, Microsome; settings: read-out: Stability
Procedure, shortened: (§3)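 Compound incubated at 37 °C for 60 min with 1 mg/mL human or mouse liver microsomes in 100 mM KH2PO4, 3 mM MgCl2, pH 7.4, with 2 mM NADPH or without it. Stopped with ice-cold methanol, then precipitate removed. Analyzed by LC/MS/MS as % remaining versus time zero. Duplicates.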

Mus musculus [11] = experiment: Acute toxicity in C57BL/6J mouse assessed as mild lymphoid apoptosis in white pulp of spleen at 3 to 10 mg/kg, sc after 9 days; assay type: organism-based; set-up: dose 3-10 mg/kg, route subcutaneous; settings: in vivo, 216 h; procedure, shortened: as §1
Mus musculus [12] = experiment: Acute toxicity in C57BL/6J mouse assessed as hepatocellular necrosis and apoptosis at 1 mg/kg, sc after 9 days; assay type: organism-based; set-up: dose 1 mg/kg, route subcutaneous; settings: in vivo, 216 h; procedure, shortened: as §1
[13] = Metabolic stability in human liver microsomes after 1 hr by LC/MS/MS analysis in presence of NADPH; assay type: ADME, Microsome; settings: read-out: Stability; procedure, shortened: as §3
Mus musculus [14] = experiment: Toxicity in C57BL/6J mouse assessed as hepatocellular necrosis and apoptosis at 1 mg/kg, sc administered every 3 days for a cycle of 3 injections measured 2 days post last injection; assay type: organism-based; set-up: dose 1 mg/kg, route subcutaneous; settings: in vivo, 48 h
Procedure, shortened: (§4)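 Male C57BL/6J mice, 8 weeks old, given 1 mg/kg sc every 3 days for three injections and sacrificed 2 days after the last one. Two mice per group fixed in 10% formalin. A veterinary pathologist, blinded, examined cecum, duodenum, heart, ileum, kidney, liver, lung, pancreas, spleen and stomach. Lesions graded mild, moderate or severe.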

Mus musculus [15] = experiment: Acute toxicity in C57BL/6J mouse assessed as lesions in heart at 1 to 10 mg/kg, sc after 9 days; assay type: organism-based; set-up: dose 1-10 mg/kg, route subcutaneous; settings: in vivo, 216 h; procedure, shortened: as §1
Mus musculus [16] = experiment: Acute toxicity in C57BL/6J mouse assessed as hunched posture at 3 to 10 mg/kg, sc after 9 days; assay type: organism-based; set-up: dose 3-10 mg/kg, route subcutaneous; settings: in vivo, 216 h
Procedure, shortened: (§5)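 Male C57BL/6J mice, 8 weeks old, were acclimated 3 days and then given a single sc injection of 1, 3 or 10 mg/kg in 25% DMSO/saline vehicle (up to 200 μL), n = 4 per group. Weight, behaviour and appearance were monitored daily for 9 days before sacrifice. The humane end point was visible duress or weight loss over 15% of the original.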

Mus musculus [17] = experiment: Acute toxicity in C57BL/6J mouse assessed as diffuse hepatocellular necrosis and apoptosis at 3 to 10 mg/kg, sc after 9 days; assay type: organism-based; set-up: dose 3-10 mg/kg, route subcutaneous; settings: in vivo, 216 h; procedure, shortened: as §1
Mus musculus [18] = experiment: Toxicity in C57BL/6J mouse assessed as hyaline droplet accumulation at 1 mg/kg, sc administered every 3 days for a cycle of 3 injections measured 2 days post last injection; assay type: organism-based; set-up: dose 1 mg/kg, route subcutaneous; settings: in vivo, 48 h; procedure, shortened: as §4
[19] = Metabolic stability in mouse liver microsomes after 1 hr by LC/MS/MS analysis in presence of NADPH; assay type: ADME, Microsome; settings: read-out: Stability; procedure, shortened: as §3
Mus musculus [20] = experiment: Acute toxicity in C57BL/6J mouse assessed as acute morbidity at 3 to 10 mg/kg, sc after 9 days; assay type: organism-based; set-up: dose 3-10 mg/kg, route subcutaneous; settings: in vivo, 216 h; procedure, shortened: as §5
Mus musculus [21] = experiment: Acute toxicity in C57BL/6J mouse assessed as lesions in stomach at 1 to 10 mg/kg, sc after 9 days; assay type: organism-based; set-up: dose 1-10 mg/kg, route subcutaneous; settings: in vivo, 216 h; procedure, shortened: as §1
Mus musculus [22] = experiment: Acute toxicity in C57BL/6J mouse assessed as multifocal bridging hepatocellular necrosis and apoptosis at 3 to 10 mg/kg, sc after 9 days; assay type: organism-based; set-up: dose 3-10 mg/kg, route subcutaneous; settings: in vivo, 216 h; procedure, shortened: as §1
Mus musculus [23] = experiment: Toxicity in C57BL/6J mouse assessed as loss of mobility at 1 mg/kg, sc administered every 3 days for a cycle of 2 injections; assay type: organism-based; set-up: dose 1 mg/kg, route subcutaneous; settings: in vivo, 72 h; procedure, shortened: as §2
Mus musculus [24] = experiment: Acute toxicity in C57BL/6J mouse assessed as milder tubular regeneration at 1 mg/kg, sc after 9 days; assay type: organism-based; set-up: dose 1 mg/kg, route subcutaneous; settings: in vivo, 216 h; procedure, shortened: as §1
[25] = Metabolic stability in human liver microsomes after 1 hr by LC/MS/MS analysis; assay type: ADME, Microsome; settings: read-out: Stability; procedure, shortened: as §3
Mus musculus [26] = experiment: Acute toxicity in C57BL/6J mouse assessed as loss of mobility at 3 to 10 mg/kg, sc after 9 days; assay type: organism-based; set-up: dose 3-10 mg/kg, route subcutaneous; settings: in vivo, 216 h; procedure, shortened: as §5

CC(=O)N[C@@H](CNC(=O)c1cc(NC(=O)c2cc(NC(=O)c3cc(NC(=O)c4nccn4C)cn3C)cn2C)cn1C)CC(=O)Nc1cn(C)c(C(=O)Nc2cc(C(=O)Nc3cc(C(=O)Nc4cc(C(=O)NCCCN(C)CCCNC(=O)c5cccc(C(=O)O)c5)n(C)c4)n(C)c3)n(C)c2)n1
Activity (Mus musculus [1]): Non-toxic | Activity (Mus musculus [2]): Toxic | Activity (Mus musculus [3]): Toxic | Activity (Mus musculus [4]): Non-toxic | Activity (Mus musculus [5]): Non-toxic | Activity (Mus musculus [6]): Toxic | Activity (Mus musculus [7]): Toxic | Activity (Mus musculus [8]): Toxic | Activity (Mus musculus [9]): Non-toxic | remaining at 1 h [10]: < 5% | Activity (Mus musculus [11]): Toxic | Activity (Mus musculus [12]): Toxic | remaining at 1 h [13]: < 5% | Activity (Mus musculus [14]): Toxic | Activity (Mus musculus [15]): Non-toxic | Activity (Mus musculus [16]): Toxic | Activity (Mus musculus [17]): Toxic | Activity (Mus musculus [18]): Toxic | remaining at 1 h [19]: < 5% | Activity (Mus musculus [20]): Toxic | Activity (Mus musculus [21]): Non-toxic | Activity (Mus musculus [22]): Toxic | Activity (Mus musculus [23]): Toxic | Activity (Mus musculus [24]): Toxic | remaining at 1 h [25]: < 5% | Activity (Mus musculus [26]): Toxic
